Test results: ChEMBL document CHEMBL4627259, “Discovery of LY3325656: A GPR142 agonist suitable for clinical testing in human” (Bioorg Med Chem Lett, 2020)
Calls of active or inactive are those of the source. No cut-off for these calls is given here.

Tests used:
Mus musculus [1] = assay: Hypoglycemic activity in lean C57BL/6J mouse assessed as reduction in glucose level at 0.01 mg/kg, po administered 30 mins prior to glucose challenge measured for 60 mins by IPGTT; assay type: functional
Outline: (§1)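 IPGTT in male C57BL/6 mice, lean or diet-induced obese; compound given orally 30 min before intraperitoneal glucose load; blood glucose followed over time. Mean ± SEM, n=5 per group, compared with vehicle (p<0.05, 0.01, 0.001).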

[2] = Clearance in rat at 1 mg/kg, iv or 10 mg/kg, po; assay type: ADME, organism-based; conditions: in vivo
[3] = molecular target: T1, Probable G-protein coupled receptor 142 (Homo sapiens) (UniProt Q7Z601); assay: Agonist activity at human GPR142 receptor expressed in HEK293 cells assessed as accumulation of inositol phosphate at 30 uM to 1 nM incubated for 1 hr followed by IP1-d2 addition by HTRF assay relative to control; assay type: functional, cell-based
T1 sequence (whole entry): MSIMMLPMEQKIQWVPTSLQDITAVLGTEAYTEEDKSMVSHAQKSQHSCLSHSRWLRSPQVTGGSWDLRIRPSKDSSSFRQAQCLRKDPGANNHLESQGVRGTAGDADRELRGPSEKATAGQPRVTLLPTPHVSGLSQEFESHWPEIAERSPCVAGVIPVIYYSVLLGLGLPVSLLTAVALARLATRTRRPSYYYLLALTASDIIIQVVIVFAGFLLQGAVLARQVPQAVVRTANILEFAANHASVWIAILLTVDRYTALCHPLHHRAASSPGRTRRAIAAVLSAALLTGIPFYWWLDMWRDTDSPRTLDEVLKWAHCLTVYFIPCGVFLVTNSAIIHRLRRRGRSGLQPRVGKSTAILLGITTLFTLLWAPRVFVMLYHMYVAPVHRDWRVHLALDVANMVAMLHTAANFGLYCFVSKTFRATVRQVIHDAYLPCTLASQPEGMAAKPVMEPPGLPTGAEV
Outline: (§2)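 HEK293 cells stably expressing human GPR142 (DMEM, 10% FBS, 800 ug/mL G418, 37 °C, 5% CO2), seeded 5000 cells/well and left 18 h to attach. Compounds added at 30 uM to 1 nM, 1 h incubation in HBSS (+Ca, +Mg), 0.1% BSA, 50 mM LiCl, 20 mM HEPES pH 7.2. IP-1 HTRF read-out: IP1-d2 then cryptate, 1 h at 25 °C, 665/620 nm ratio converted via IP-1 standard curve; EC50 by 4-parameter logistic fit.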

[4] = molecular target: T2, Probable G-protein coupled receptor 142 (Homo sapiens, UniProt Q7Z601); assay: Agonist activity at human GPR142 receptor expressed in HEK293 cells assessed as accumulation of inositol phosphate incubated for 1 hr followed by IP1-d2 addition by HTRF assay; assay type: functional, cell-based; outline: as §2
T2 sequence (Q7Z601 whole entry): T1 sequence (whole entry)

[5] = Volume of distribution at steady state in dog at 1 mg/kg, iv or 5 mg/kg, po; assay type: ADME, organism-based, Canis lupus familiaris; conditions: in vivo, read-out: Vdss
CYP2C9 = CYP2C9 (Homo sapiens, UniProt P11712); assay: Inhibition of CYP2C9 (unknown origin) at 10 uM relative to control; assay type: ADME
CYP2C9, sequence (P11712 whole entry): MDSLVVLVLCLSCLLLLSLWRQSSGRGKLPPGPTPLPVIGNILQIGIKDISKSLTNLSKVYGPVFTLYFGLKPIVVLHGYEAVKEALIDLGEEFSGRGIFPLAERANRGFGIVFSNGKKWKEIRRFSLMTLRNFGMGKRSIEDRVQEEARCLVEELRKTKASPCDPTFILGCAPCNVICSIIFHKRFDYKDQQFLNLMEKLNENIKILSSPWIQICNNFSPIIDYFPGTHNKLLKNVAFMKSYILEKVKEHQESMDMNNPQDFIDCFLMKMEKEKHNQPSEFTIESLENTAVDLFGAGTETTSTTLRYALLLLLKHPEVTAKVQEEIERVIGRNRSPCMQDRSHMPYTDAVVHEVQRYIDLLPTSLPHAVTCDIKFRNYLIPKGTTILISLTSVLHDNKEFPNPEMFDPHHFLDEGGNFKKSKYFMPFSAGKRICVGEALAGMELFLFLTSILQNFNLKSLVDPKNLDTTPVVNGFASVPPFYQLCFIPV

[6] = Fractional renal clearance in dog at 1 mg/kg, iv or 5 mg/kg, po; assay type: ADME, organism-based, Canis lupus familiaris; conditions: in vivo
Mus musculus [7] = assay: Hypoglycemic activity in lean C57BL/6J mouse assessed as reduction in glucose level at 0.1 mg/kg, po administered 30 mins prior to glucose challenge measured for 60 mins by IPGTT; assay type: functional; outline: as §1
[8] = Volume of distribution at steady state in rat at 1 mg/kg, iv or 10 mg/kg, po; assay type: ADME, organism-based; conditions: in vivo, read-out: Vdss
[9] = Clearance in dog at 1 mg/kg, iv or 5 mg/kg, po; assay type: ADME, organism-based, Canis lupus familiaris; conditions: in vivo
[10] = Hypoglycemic activity in mouse pancreatic islets assessed as increase in glucose-dependent insulin secretion at 10 uM relative to control; assay type: functional, Pancreatic islet
Outline: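 Isolated mouse pancreatic islets; glucose-dependent insulin secretion measured at 2.8 mM and 11.1 mM glucose with compound at 10 uM.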

Mus musculus [11] = assay: Hypoglycemic activity in diet-induced obese C57BL/6J mouse assessed as reduction in glucose level at 15 mg/kg, po co-administered with 5 mg/kg DPP-4 inhibitor, sitagliptin 30 mins prior to glucose challenge measured after 120 mins by IPGTT; assay type: functional, organism-based; outline: as §1
[12] = Oral bioavailability in dog at 5 mg/kg; assay type: ADME, organism-based, Canis lupus familiaris; conditions: in vivo
Mus musculus [13] = assay: Hypoglycemic activity in diet-induced obese C57BL/6J mouse assessed as reduction in glucose level at 15 mg/kg, po administered 30 mins prior to glucose challenge measured for 120 mins by IPGTT; assay type: functional, organism-based; outline: as §1
[14] = Drug metabolism in mouse microsomes assessed as drug turnover at 20 uM measured after 30 mins by LCMS analysis; assay type: ADME, Microsome; conditions: read-out: Drug metabolism
Outline: (§3)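 High-throughput microsomal stability: compound at 20 uM incubated with mouse, rat, dog or human liver microsomes at 37 °C; percent parent remaining measured after 30 min and reported as % turnover.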

Mus musculus [15] = assay: Hypoglycemic activity in po dosed lean C57BL/6J mouse assessed as reduction in glucose level administered 30 mins prior to glucose challenge measured for 60 mins by IPGTT; assay type: functional, organism-based; outline: as §1
Mus musculus [16] = assay: Hypoglycemic activity in lean C57BL/6J mouse assessed as reduction in glucose level at 0.3 mg/kg, po administered 30 mins prior to glucose challenge measured for 60 mins by IPGTT; assay type: functional; outline: as §1
CYP2D6 = CYP2D6 (Homo sapiens, UniProt P10635); assay: Inhibition of CYP2D6 (unknown origin) at 10 uM relative to control; assay type: ADME
CYP2D6, sequence (P10635 whole entry): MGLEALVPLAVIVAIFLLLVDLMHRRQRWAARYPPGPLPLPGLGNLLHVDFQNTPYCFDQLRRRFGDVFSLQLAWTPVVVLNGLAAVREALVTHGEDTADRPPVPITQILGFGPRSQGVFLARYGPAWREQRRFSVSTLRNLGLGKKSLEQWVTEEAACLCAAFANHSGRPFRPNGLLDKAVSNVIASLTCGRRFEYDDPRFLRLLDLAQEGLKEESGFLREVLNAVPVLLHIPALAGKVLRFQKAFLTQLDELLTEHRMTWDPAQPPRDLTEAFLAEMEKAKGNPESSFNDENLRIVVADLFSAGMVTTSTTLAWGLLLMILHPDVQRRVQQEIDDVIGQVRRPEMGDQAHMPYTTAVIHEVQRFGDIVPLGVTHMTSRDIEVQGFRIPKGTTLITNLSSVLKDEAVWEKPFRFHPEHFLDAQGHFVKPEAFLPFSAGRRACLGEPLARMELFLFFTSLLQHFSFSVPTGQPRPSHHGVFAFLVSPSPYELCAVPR

CYP3A4 = CYP3A4 (Homo sapiens, UniProt P08684); assay: Inhibition of CYP3A4 (unknown origin) at 10 uM relative to control; assay type: ADME
CYP3A4, sequence (P08684 whole entry): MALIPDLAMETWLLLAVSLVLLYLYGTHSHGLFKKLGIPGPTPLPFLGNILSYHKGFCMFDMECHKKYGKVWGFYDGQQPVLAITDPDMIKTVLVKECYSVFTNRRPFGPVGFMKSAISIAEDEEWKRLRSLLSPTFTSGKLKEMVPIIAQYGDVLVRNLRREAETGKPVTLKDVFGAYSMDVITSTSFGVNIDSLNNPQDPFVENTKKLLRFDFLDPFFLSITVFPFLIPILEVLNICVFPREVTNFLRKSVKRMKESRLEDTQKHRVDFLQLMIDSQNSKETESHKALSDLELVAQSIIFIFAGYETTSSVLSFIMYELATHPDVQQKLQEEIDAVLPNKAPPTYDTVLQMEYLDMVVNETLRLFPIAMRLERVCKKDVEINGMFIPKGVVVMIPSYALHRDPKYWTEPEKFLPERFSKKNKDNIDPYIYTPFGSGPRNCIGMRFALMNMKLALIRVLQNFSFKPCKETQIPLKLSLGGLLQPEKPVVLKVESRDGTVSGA

Mus musculus [17] = assay: Hypoglycemic activity in lean C57BL/6J mouse assessed as reduction in glucose level at 1 mg/kg, po administered 30 mins prior to glucose challenge measured for 60 mins by IPGTT; assay type: functional; outline: as §1
[18] = Drug metabolism in human microsomes assessed as drug turnover at 20 uM measured after 30 mins by LCMS analysis; assay type: ADME, Microsome; conditions: read-out: Drug metabolism; outline: as §3
[19] = Oral bioavailability in rat at 10 mg/kg; assay type: ADME, organism-based; conditions: in vivo
[20] = Drug metabolism in rat microsomes assessed as drug turnover at 20 uM measured after 30 mins by LCMS analysis; assay type: ADME, Microsome; conditions: read-out: Drug metabolism; outline: as §3
Mus musculus [21] = assay: Hypoglycemic activity in diet-induced obese C57BL/6J mouse assessed as increase in insulin secretion at 15 mg/kg, po co-administered with 5 mg/kg DPP-4 inhibitor, sitagliptin 30 mins prior to glucose challenge measured after 15 mins by IPGTT; assay type: functional, organism-based
Mus musculus [22] = assay: Hypoglycemic activity in lean C57BL/6J mouse assessed as reduction in glucose level at 0.03 mg/kg, po administered 30 mins prior to glucose challenge measured for 60 mins by IPGTT; assay type: functional; outline: as §1
Mus musculus [23] = assay: Hypoglycemic activity in lean C57BL/6J mouse assessed as reduction in glucose level at 10 mg/kg, po administered 30 mins prior to glucose challenge measured for 60 mins by IPGTT; assay type: functional; outline: as §1
Mus musculus [24] = assay: Hypoglycemic activity in diet-induced obese C57BL/6J mouse assessed as increase in plasma insulin secretion at 10 mg/kg, po administered 30 mins prior to glucose challenge measured after 15 mins by IPGTT; assay type: functional, organism-based; conditions: 15 mg/kg, in the assay text read “15 mg/kg” for “10 mg/kg”
Outline: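 IPGTT in male diet-induced obese mice; compound given orally 30 min before intraperitoneal glucose; plasma insulin measured. Mean ± SEM, n=5 per group, versus vehicle.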

[25] = Drug metabolism in dog microsomes assessed as drug turnover at 20 uM measured after 30 mins by LCMS analysis; assay type: ADME, Canis lupus familiaris, Microsome; conditions: read-out: Drug metabolism; outline: as §3
[26] = Dissociation constant, pKa of compound; assay type: physicochemical
[27] = Toxicity in rat assessed as NOAEL administered as repeated dose for 1 month; conditions: in vivo
[28] = Permeability of compound; assay type: ADME; conditions: not told
Cytochrome P450 2C9 = Cytochrome P450 2C9 (Homo sapiens, UniProt P11712); assay: Induction of CYP2C9 (unknown origin) at 10 uM; assay type: ADME
Cytochrome P450 2C9, sequence (P11712 whole entry): as the sequence (P11712 whole entry) above

[29] = Solubility of compound at pH 2 to 7.5; assay type: physicochemical; conditions: buffer
Cytochrome P450 3A4 = Cytochrome P450 3A4 (Homo sapiens, UniProt P08684); assay: Induction of CYP3A4 (unknown origin) at 10 uM; assay type: ADME
Cytochrome P450 3A4, sequence (P08684 whole entry): as the sequence (P08684 whole entry) above

Cytochrome P450 2D6 = Cytochrome P450 2D6 (Homo sapiens, UniProt P10635); assay: Induction of CYP2D6 (unknown origin) at 10 uM; assay type: ADME
Cytochrome P450 2D6, sequence (P10635 whole entry): as the sequence (P10635 whole entry) above

[30] = Toxicity in dog assessed as NOAEL administered as repeated dose for 1 month; parameters: species or system Canis lupus familiaris; conditions: in vivo

| Compound | clearance [2] | Emax [3] | EC50 [4] | Vd [5] | inhibition at 10 µM (CYP2C9) | CL [6] | Vd [8] | clearance [9] | bioavailability [12] | metabolised at 0.5 h, 20 µM [14] | inhibition at 10 µM (CYP2D6) | inhibition at 10 µM (CYP3A4) | metabolised at 0.5 h, 20 µM [18] | bioavailability [19] | metabolised at 0.5 h, 20 µM [20] | metabolised at 0.5 h, 20 µM [25] | pKa [26] | also measured |
| --- | --- | --- | --- | --- | --- | --- | --- | --- | --- | --- | --- | --- | --- | --- | --- | --- | --- | --- |
| Cc1ncn(C)c1NC(=O)[C@H]1CCC[C@@H](N(C)C(=O)c2cccc(C(F)(F)F)c2)C1 | 49.6 mL/min/kg | 104% | 30 nM | 1.2 L/kg | 14% | 20% | 1.3 L/kg | 17.6 mL/min/kg | 66% | 89% | 0% | 6.1% | 32% | 28% | 41% | 28% | 6.9 | inhibition in vivo at 0.01 mg/kg (Mus musculus [1]): 9%; inhibition in vivo at 0.1 mg/kg (Mus musculus [7]): 12%; fold change (FC) [10]: 1.4; Activity (Mus musculus [11]): Active; Activity (Mus musculus [13]): Active; Activity (Mus musculus [15]): Dose-dependent effect; inhibition in vivo at 0.3 mg/kg (Mus musculus [16]): 27%; inhibition in vivo at 1 mg/kg (Mus musculus [17]): 34%; Activity (Mus musculus [21]): Active; inhibition in vivo at 0.03 mg/kg (Mus musculus [22]): 11%; inhibition in vivo at 10 mg/kg (Mus musculus [23]): 47%; Activity (Mus musculus [24]): Active |
| Cc1ncn(C)c1-c1nnc([C@H]2CCC[C@@H](N(C)C(=O)c3cccc(Cl)c3)C2)[nH]1 | 40.1 mL/min/kg | 111% | 14 nM | 0.9 L/kg | 0% |  | 1 L/kg | 8.8 mL/min/kg | 86% | 39% | 0% | 3.3% | 26% | 29% | 55% | 33% |  |  |
| Cc1ncn(C)c1-c1nnc([C@@H]2C[C@H](N(C)C(=O)c3cccc(C(F)(F)F)c3)CCO2)[nH]1 | 22.1 mL/min/kg |  | 43 nM | 1.3 L/kg | 11% | < 5% | 1.1 L/kg | 8.4 mL/min/kg | 78% | 22% | 16% | 22% | 14% | 63% | 14% | 13% | 5.9 | NOAEL at 1 month [27]: 200 mg/kg; Papp [28]: 13.5 ×10⁻⁶ cm/s; Activity (Cytochrome P450 2C9): Not Active; solubility [29]: > 2000 µg/mL; Activity (Cytochrome P450 3A4): Not Active; Activity (Cytochrome P450 2D6): Not Active; NOAEL at 1 month [30]: 180 mg/kg |
